ChEMBL document CHEMBL1148917, “Dibenzyl bromophenols with diverse dimerization patterns from the brown alga Leathesia nana” (J Nat Prod, 2004)

Legend:
Type in all cases: functional, cell-based
HCT-8 = test: Cytotoxicity against human HCT8 cells after 96 hrs by MTT assay
Procedure, shortened: (§1)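 Cells grown in RPMI1640 with 10% FBS, penicillin and streptomycin at 37 °C under humidified 5% CO2; seeded at 1200 cells/well and dosed 24 h later. Five concentrations per compound in DMSO (0.1% final), three parallel wells each. After 96 h exposure, MTT conversion to formazan read at 570 nm; IC50 calculated from the readings.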

Bel-7402 = test: Cytotoxicity against human Bel7402 cells after 96 hrs by MTT assay; procedure, shortened: as §1
A549 = test: Cytotoxicity against human A549 cells after 96 hrs by MTT assay; procedure, shortened: as §1
BGC-823 = test: Cytotoxicity against human BGC823 cells after 96 hrs by MTT assay; procedure, shortened: as §1
MCF7 = test: Cytotoxicity against human MCF7 cells after 96 hrs by MTT assay; procedure, shortened: as §1

SMILES | IC50 (HCT-8) | IC50 (Bel-7402) | IC50 (A549) | IC50 (BGC-823) | IC50 (MCF7)
COCc1c(Br)c(Br)c(O)c(O)c1Cc1cc(O)c(O)c(Br)c1Br | > 16.8 µM | 0.0048 uM/ml | 2.5 µM | 8.8 µM | 2.7 µM
COCc1cc(O)c(O)c(Br)c1Cc1cc(O)c(O)c(Br)c1Br | 5.9 µM | 0.0074 uM/ml | 5.4 µM | 18 µM | 4.6 µM
CCOCc1cc(O)c(O)c(Br)c1Cc1cc(O)c(O)c(Br)c1Br | 2.8 µM | 0.0055 uM/ml | > 19 µM | 4.6 µM | 3.4 µM
Oc1cc(COCc2cc(O)c(O)c(Br)c2Br)c(Br)c(Br)c1O | 20.7 µM | > 0.0019 uM/ml | > 19.5 µM | 8.6 µM | 21.4 µM
Oc1cc(Cc2cc(O)c(O)c(Br)c2Br)c(Br)c(Br)c1O | 2.2 µM | > 0.0182 uM/ml | 1.8 µM | 3.8 µM | 2.7 µM
